Tested on: U2OS
Assay: Multiplex assay against U2OS
Assay type: toxicity, cell-based
Details: human
Procedure, shortened: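 Live cells were stained at seeding with Hoechst33342, BioTracker Green Microtubule Cytoskeleton Dye, MitoTracker Red and Annexin V Alexa Fluor 680. Following compound addition, they were imaged on a CQ1 microscope at 37°C and 5% CO2 and gated by CellPathfinder machine learning into Hoechst high-intensity objects or normal cells, with normal cells split into healthy, pyknosed or fragmented nuclei and pyknosed cells into mitotic or apoptotic. Tubulin, mitochondrial-mass and membrane-permeability phenotypes are per cents of healthy-nucleus cells.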

[1] = 12 h, 1 µM, compound concentration 1 uM, replicate 1
[2] = 12 h, 1 µM, compound concentration 1 uM, replicate 2
[3] = 12 h, 10 µM, compound concentration 10 uM, replicate 1
[4] = 12 h, 10 µM, compound concentration 10 uM, replicate 2
[5] = 24 h, 1 µM, compound concentration 1 uM, replicate 1
[6] = 24 h, 1 µM, compound concentration 1 uM, replicate 2
[7] = 24 h, 10 µM, compound concentration 10 uM, replicate 1
[8] = 24 h, 10 µM, compound concentration 10 uM, replicate 2
[9] = 48 h, 1 µM, compound concentration 1 uM, replicate 1
[10] = 48 h, 1 µM, compound concentration 1 uM, replicate 2
[11] = 48 h, 10 µM, compound concentration 10 uM, replicate 1
[12] = 48 h, 10 µM, compound concentration 10 uM, replicate 2

CN1CCC[C@@H]1CCO[C@](C)(c1ccccc1)c1ccc(Cl)cc1.O=C(O)/C=C/C(=O)O [CLEMASTINE FUMARATE]
Population Apoptotic (%) [1]: 50% | Population Fragmented Nuclei (%) [1]: 12% | Population Healthy Nuclei (%) [1]: 72% | Population Hoechst High Intensity Objects (%) [1]: 11% | Population Membrane Permeable-Phenotype (%) [1]: 5% | Population Mitochondria Different-Phenotype (%) [1]: 18% | Population Mitotic Cells (%) [1]: 50% | Population Normal (%) [1]: 88% | Population Pyknosed Nuclei (%) [1]: 14% | Population Tubulin-Different-Phenotype (%) [1]: 12% | Total Cell Count [1]: 108 | Population Fragmented Nuclei (%) [2]: 15% | Population Healthy Nuclei (%) [2]: 76% | Population Hoechst High Intensity Objects (%) [2]: 1% | Population Membrane Permeable-Phenotype (%) [2]: 3% | Population Mitochondria Different-Phenotype (%) [2]: 6% | Population Normal (%) [2]: 98% | Population Pyknosed Nuclei (%) [2]: 7% | Population Tubulin-Different-Phenotype (%) [2]: 3% | Total Cell Count [2]: 78 | Population Apoptotic (%) [3]: 50% | Population Fragmented Nuclei (%) [3]: 24% | Population Hoechst High Intensity Objects (%) [3]: 18% | Population Membrane Permeable-Phenotype (%) [3]: 13% | Population Mitochondria Different-Phenotype (%) [3]: 97% | Population Mitotic Cells (%) [3]: 50% | Population Normal (%) [3]: 81% | Population Pyknosed Nuclei (%) [3]: 34% | Population Tubulin-Different-Phenotype (%) [3]: 83% | Total Cell Count [3]: 127 | Population Apoptotic (%) [4]: 85% | Population Fragmented Nuclei (%) [4]: 19% | Population Healthy Nuclei (%) [4]: 41% | Population Hoechst High Intensity Objects (%) [4]: 21% | Population Membrane Permeable-Phenotype (%) [4]: 6% | Population Mitochondria Different-Phenotype (%) [4]: 86% | Population Mitotic Cells (%) [4]: 14% | Population Normal (%) [4]: 78% | Population Pyknosed Nuclei (%) [4]: 38% | Population Tubulin-Different-Phenotype (%) [4]: 40% | Total Cell Count [4]: 46 | Population Apoptotic (%) [5]: 55% | Population Fragmented Nuclei (%) [5]: 7% | Population Healthy Nuclei (%) [5]: 85% | Population Hoechst High Intensity Objects (%) [5]: 6% | Population Membrane Permeable-Phenotype (%) [5]: 5% | Population Mitochondria Different-Phenotype (%) [5]: 9% | Population Mitotic Cells (%) [5]: 44% | Population Normal (%) [5]: 93% | Population Pyknosed Nuclei (%) [5]: 7% | Population Tubulin-Different-Phenotype (%) [5]: 13% | Total Cell Count [5]: 135 | Population Apoptotic (%) [6]: 18% | Population Fragmented Nuclei (%) [6]: 14% | Population Healthy Nuclei (%) [6]: 70% | Population Hoechst High Intensity Objects (%) [6]: 0% | Population Mitochondria Different-Phenotype (%) [6]: 13% | Population Mitotic Cells (%) [6]: 81% | Population Normal (%) [6]: 99% | Population Pyknosed Nuclei (%) [6]: 15% | Population Tubulin-Different-Phenotype (%) [6]: 6% | Total Cell Count [6]: 107 | Population Apoptotic (%) [7]: 64% | Population Fragmented Nuclei (%) [7]: 33% | Population Healthy Nuclei (%) [7]: 35% | Population Hoechst High Intensity Objects (%) [7]: 10% | Population Membrane Permeable-Phenotype (%) [7]: 21% | Population Mitochondria Different-Phenotype (%) [7]: 100% | Population Mitotic Cells (%) [7]: 35% | Population Normal (%) [7]: 90% | Population Pyknosed Nuclei (%) [7]: 31% | Population Tubulin-Different-Phenotype (%) [7]: 68% | Total Cell Count [7]: 120 | Population Apoptotic (%) [8]: 76% | Population Fragmented Nuclei (%) [8]: 21% | Population Healthy Nuclei (%) [8]: 36% | Population Hoechst High Intensity Objects (%) [8]: 12% | Population Membrane Permeable-Phenotype (%) [8]: 26% | Population Mitochondria Different-Phenotype (%) [8]: 86% | Population Mitotic Cells (%) [8]: 23% | Population Normal (%) [8]: 87% | Population Pyknosed Nuclei (%) [8]: 41% | Population Tubulin-Different-Phenotype (%) [8]: 26% | Total Cell Count [8]: 47 | Population Apoptotic (%) [9]: 38% | Population Hoechst High Intensity Objects (%) [9]: 3% | Population Membrane Permeable-Phenotype (%) [9]: 4% | Population Mitochondria Different-Phenotype (%) [9]: 11% | Population Mitotic Cells (%) [9]: 61% | Population Normal (%) [9]: 96% | Population Pyknosed Nuclei (%) [9]: 10% | Population Tubulin-Different-Phenotype (%) [9]: 6% | Total Cell Count [9]: 184 | Population Apoptotic (%) [10]: 31% | Population Fragmented Nuclei (%) [10]: 5% | Population Healthy Nuclei (%) [10]: 84% | Population Hoechst High Intensity Objects (%) [10]: 1% | Population Membrane Permeable-Phenotype (%) [10]: 5% | Population Mitochondria Different-Phenotype (%) [10]: 13% | Population Mitotic Cells (%) [10]: 68% | Population Normal (%) [10]: 98% | Population Pyknosed Nuclei (%) [10]: 9% | Population Tubulin-Different-Phenotype (%) [10]: 15% | Total Cell Count [10]: 164 | Population Apoptotic (%) [11]: 83% | Population Fragmented Nuclei (%) [11]: 33% | Population Healthy Nuclei (%) [11]: 25% | Population Hoechst High Intensity Objects (%) [11]: 11% | Population Membrane Permeable-Phenotype (%) [11]: 3% | Population Mitochondria Different-Phenotype (%) [11]: 80% | Population Mitotic Cells (%) [11]: 16% | Population Normal (%) [11]: 88% | Population Pyknosed Nuclei (%) [11]: 41% | Population Tubulin-Different-Phenotype (%) [11]: 50% | Total Cell Count [11]: 117 | Population Apoptotic (%) [12]: 54% | Population Fragmented Nuclei (%) [12]: 25% | Population Healthy Nuclei (%) [12]: 46% | Population Hoechst High Intensity Objects (%) [12]: 15% | Population Membrane Permeable-Phenotype (%) [12]: 44% | Population Mitochondria Different-Phenotype (%) [12]: 72% | Population Mitotic Cells (%) [12]: 45% | Population Normal (%) [12]: 84% | Population Pyknosed Nuclei (%) [12]: 28% | Population Tubulin-Different-Phenotype (%) [12]: 55% | Total Cell Count [12]: 46

Reference: ChEMBL document CHEMBL4689842, “EUbOPEN Chemogenomics Library wave 1” (2021)
